High-throughput results: PubChem BioAssay, several laboratories
Jurkat NFkB inh = lowers PMA/ionomycin-induced NF-kB signal in Jurkat cells; inhibition, % at 4 µM; PMA/ionomycin-induced NF-kB luciferase reporter, luminescence; 330,000 compounds, 0.53% hits; in the data active means inhibition above about 50%
aSyn 5UTR inh = MLPCN primary screen, SNCA 5' untranslated region; alpha-synuclein 5'UTR reporter, inhibitor activity; inhibition, % (tested at 7.5 µM); 300,000 compounds, 0.82% hits; in the data active means inhibition above about 60%;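 further: H4 neuroglioblastoma cells stably carrying SNCA 5'UTR luciferase fusion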
IMP-1 inhibitor = inhibitors of Pseudomonas aeruginosa IMP-1 metallo-beta-lactamase; purified IMP-1, nitrocefin hydrolysis, epi-absorbance fluorescence; inhibition, % at 5.6 µM; 290,000 compounds, 0.45% hits; AID 1556;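 active means inhibition above the mean plus 3 SD of all compounds in the same screening run, cut at about 4.5% in these data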
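System: purified IMP-1; amount: IMP-1 0.2 nM before substrate addition; compound: single dose, 5.6 µM; times: 25 °C, 15 min preincubation, 25 min reaction; signal: Epi-absorbance via hydrolysed-nitrocefin quenching of white-plate fluorescence, 480/530 nm, EDTA stop; benchmarks: DMSO with and without IMP-1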
VIM-2 inhibitor = blocks Pseudomonas aeruginosa VIM-2 metallo-beta-lactamase; purified VIM-2, nitrocefin hydrolysis, epi-absorbance fluorescence; inhibition, % at 5.6 µM; 290,000 compounds, 0.89% hits; AID 1527;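 active means inhibition above the mean of all tested compounds plus 3 SD, cutoff set per screening run, cut at about 7.5% in these data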;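 further: red hydrolysis product quenches plate fluorescence so inhibitors raise well fluorescence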
Mdm2-MdmX inh = human Mdm2/MdmX binding inhibition; O15151+Q00987; SaOS-2 split-luciferase Mdm2/MdmX complementation, luminescence; inhibition, % at 8 µM; 330,000 compounds, 3% hits; AID 485346;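 active means inhibition of at least 50% at 8 µM in the primary screen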
697 NFkB inh = inhibitors of the PMA/ionomycin-induced NF-kB reporter in 697 B cells. AID 435022. 697 B-cell NF-kB luciferase reporter, 16 h. 330,000 compounds, 0.33% hits. inhibition, % at 4 µM; in the data active means inhibition above about 35%
Hits are given with their value; - = inactive; . = no result shown. An excerpt weighted towards active compounds, which were near 4.7% of everything screened.

SMILES	Jurkat NFkB inh	aSyn 5UTR inh	IMP-1 inhibitor	VIM-2 inhibitor	Mdm2-MdmX inh	697 NFkB inh
Cc1ccccc1NC(=O)c1cc2c(=O)n3cccc(C)c3nc2s1	-	-	-	9.2	-	-
Cc1ccc2c(CN3CCOCC3)cc(=O)oc2c1C	-	-	-	-	-	-
O=C(N/N=C/c1cc([N+](=O)[O-])ccc1O)c1cccc2cc[nH]c12	-	68.0	-	-	-	-
O=C(N/N=C/c1cccs1)c1cc(-c2ccncc2)nc2ccccc12	.	62	-	-	.	.
Cc1ccc(-c2cc(C(=O)N3CCCCC3)c3ccccc3n2)cc1C	-	-	-	-	-	-
O=C(NNc1ccccc1)C(CCO)C(=O)NNc1ccccc1	-	-	-	-	-	-
Cn1c(=O)[nH]c2cc3ccccc3cc21	-	61.9	-	-	-	-
O=C(CN1C(=O)/C(=C/c2ccco2)SC1=S)Nc1ccc(C(=O)O)c(O)c1	-	-	7.2	-	-	-
Oc1c(N=NC(=S)Nc2ccccc2F)c2ccccc2n1Cc1ccccc1Cl	-	87	-	-	-	-
CC(C)NS(=O)(=O)c1ccc(NCCCn2ccnc2)c([N+](=O)[O-])c1	-	-	-	-	-	-
O=C(c1ccc(CS(=O)c2ccccc2Cl)o1)N1CCN(c2ccccc2)CC1 (stereo unspecified)	-	110	-	-	-	-
O=C(N/N=C/c1ccc(OC(=O)c2ccc(Br)cc2)cc1)c1ccncc1	-	-	7.6	-	-	-
COc1cccc(OCC(O)CN2CCN(CCN3C(=O)c4cccc5cccc(c45)C3=O)CC2)c1 (stereo unspecified)	-	-	-	-	-	-
Cc1cccc(C)c1OCC(O)CN(Cc1ccccc1O)C1CCCCC1 (stereo unspecified)	-	61.8	-	-	-	-
CN(c1ncc(C(F)(F)F)cc1Cl)N1C(=O)c2cccc([N+](=O)[O-])c2C1=O	-	-	37	-	-	-
NC(=O)C1=C[C@@H](c2csc3ccccc23)C[C@@H](OCCCCO)O1	-	-	6.3	-	-	-
Cn1cccc1/C=C1\SC(=Nc2ccccc2)NC1=O	-	-	-	-	-	-
O=C(O)c1cccc2c1C(=O)c1cccc3snc-2c13	-	-	-	8.3	-	-
CNc1ccc(Br)cc(C(=O)/C=C/c2cccc(OC)c2)c1=O	-	-	10	-	-	-
COc1ccc(NC(=O)c2cc(S(=O)(=O)N3CCOCC3)ccc2C)cc1S(=O)(=O)N1CCOCC1	-	.	.	.	-	-
O=C(COC(=O)CC1CCCC1)Nc1ccc(Br)cc1F	-	.	.	.	-	-
O=C(CN1C(=O)C(=O)N(C2CCCC2)C1=O)Nc1ccc(F)cc1F	-	.	.	.	-	-
CN1CCN(C(=O)CCN2C(=O)/C(=C/c3cccc(Br)c3)SC2=S)CC1	-	-	5.5	-	-	-
COc1cccc(-c2sc3ccc(OC)cc3c2-c2ccc(OC)cc2F)c1	-	.	.	.	-	-
Cc1cccc(NC2=C(NCCO)C(=O)c3ccccc3C2=O)c1	-	-	-	-	-	-
SMILES	Jurkat NFkB inh	aSyn 5UTR inh	IMP-1 inhibitor	VIM-2 inhibitor	Mdm2-MdmX inh	697 NFkB inh
Cn1ncc(Br)c1C(=O)NC1CCCCCC1	-	-	-	-	-	-
COc1ccc(OC)c(C2c3[nH]c4ccccc4c3C[C@H]3C(=O)N(CCCOC(C)C)CC(=O)N23)c1 (stereo partly specified)	-	-	-	-	-	-
Cc1nc2ccc(CN(C)c3ccc(C(=O)N[C@@H](CCC(=O)O)C(=O)O)s3)cc2c(=O)[nH]1	.	103.1	.	.	.	.
O=C(O)CS(=O)(=O)CC(=O)O	-	-	-	-	-	-
Cn1c(=O)[nH]c(=O)c2c1nc(Br)n2Cc1cccc(Br)c1	-	-	-	-	-	-
[O-]c1n[n+](-c2ccc(Cl)cc2Cl)cc2ccccc12	-	-	-	-	-	-
CCN1C=C(C(=O)OC)C(c2cccc(OC)c2OC)C(C(=O)OC)=C1	-	-	-	-	-	-
CCOC(=O)C1CCN(c2ncnc3c2[nH]c2cccc(OC)c23)CC1	-	-	-	8.4	-	-
Cc1cc2nc(C3CCN(Cc4nnnn4Cc4cccs4)CC3)[nH]c2cc1C	-	63.0	-	-	-	-
